We go through twelve compounds from ChEMBL document CHEMBL1155014, “On the antibiotic activity of oxazolomycin” (2008).

What all share (format): functional
Test [1] concerns Staphylococcus aureus. Kind of test: Antibacterial activity against Staphylococcus aureus NCTC 6571 at 4 mg/ml by hole plate method. The note with it: for zone of inhibition at 4000 µg/mL: read-out: IZ. The method, boiled down: (§1)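 Hole-plate assay on bioassay plates seeded with the test organism. Compounds at 4 mg/ml in 7:3 DMSO/H2O were loaded into wells and incubated overnight at 37 °C. Inhibition zone diameters were then measured.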

The test system of test [2] is Staphylococcus aureus. Kind of test: Antibacterial activity against Staphylococcus aureus NCTC 6571 at 4 mg/ml by hole plate method relative to cephalosporin C. The method, boiled down: (§2)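 Hole-plate diffusion: compound solutions at 4 mg/ml (7:3 DMSO/H2O) were placed in wells and incubated overnight at 37 °C. Inhibition zone diameters were measured, and potency was expressed as zone size per mg/ml relative to standards prepared with cephalosporin C.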

Test [3] deals with Escherichia coli. Kind of test: Antibacterial activity against Escherichia coli X580 at 4 mg/ml by hole plate method. The note with it: for zone of inhibition at 4000 µg/mL: read-out: IZ. In short, it runs like this:
as §1

Test [4] concerns Escherichia coli. Kind of test: Antibacterial activity against Escherichia coli X580 at 4 mg/ml by hole plate method relative to cephalosporin C. In short, it runs like this: as §2
The test system of test [5] is Escherichia coli. Kind of test: Antibacterial activity against Escherichia coli X580 by serial dilution. The method, boiled down:
(§3)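 MIC estimated by serial dilution of compound, each dilution assayed by the hole-plate method (overnight, 37 °C). The end point is the dilution at which no inhibition zone is obtained.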

The test system of test [6] is Staphylococcus aureus. Kind of test: Antibacterial activity against Staphylococcus aureus NCTC 6571 by serial dilution. In short, it runs like this: as §3

Converted amounts (≈) assume the structure as drawn. The source made the active and inactive calls. No cut-off for these calls is given here.

As usually defined, the MIC is the lowest concentration found to suppress growth. Lower therefore signals a more susceptible organism. Take `C/C(=C/C=C/c1ccccc1)C(O)C(C)(C)C(N)=O` (centres undefined): the results for the zone of inhibition at 4000 µg/mL in test [1] and in test [3] were 14 mm and 28 mm, respectively. Further, the Activity in test [2] was determined as 0.05 millimeter/mg/ml; in test [4] it was 0.03 millimeter/mg/ml. In test [5], this compound displayed an MIC of 1000 µg/mL (≈ 3860 µM).

Turning to `C=CCNC(=O)C(C)(C)C(O)c1ccccc1/C=C/c1ccccc1` (centres undefined), the results for the zone of inhibition at 4000 µg/mL in test [1] and in test [3] were 14 mm and 20 mm, respectively. Moreover, the Activity is 0.06 millimeter/mg/ml in test [2] and 0.01 millimeter/mg/ml in test [4]. It took 500 µg/mL (≈ 1490 µM) to inhibit growth in test [5] (MIC).

In the case of `CCCNC(=O)C(C)(C)C(O)c1ccccc1` (centres undefined), the result in test [1] and in test [3] was inactive.

As for `CC(C)(C(N)=O)C(O)/C=C/c1ccccc1` (centres undefined), the result in test [1] and in test [3] was inactive.

Regarding `CC(C)(C(=O)NCc1ccccc1)C(O)c1ccccc1` (centres undefined), in test [1], the result was inactive. For the same compound, the zone of inhibition at 4000 µg/mL in test [3] was found to be 17 mm. Further, the Activity in test [4] worked out at 0.005 millimeter/mg/ml. For the same compound, the MIC in test [5] stood at 500 µg/mL (≈ 1760 µM).

Take `C=CCNC(=O)C(C)(C)C(O)CCCCCCC` (centres undefined): the result in test [1] was inactive. In addition, in test [3], the zone of inhibition at 4000 µg/mL stood at 22 mm. The Activity in test [4] worked out at 0.01 millimeter/mg/ml. The same compound returned an MIC in test [5] of 1000 µg/mL (≈ 3920 µM).

Turning to `C#CCNC(=O)C(C)(C)C(O)c1ccccc1` (centres undefined), the outcome in test [1] was inactive. In addition, the zone of inhibition at 4000 µg/mL in test [3] turned out to be 15 mm. The same compound displayed an Activity in test [4] of 0.003 millimeter/mg/ml.

`C=CCNC(=O)C(C)(C)C1(O)CCCCC1`: the result in test [1] and in test [3] was inactive.

In the case of `C=CCNC(=O)C(C)(C)C(O)c1ccccc1` (racemic), the result in test [1] and in test [3] was inactive.

As to `C=CCNC(=O)C(C)(C)C(O)CCCCc1ccccc1` (racemic), the zone of inhibition at 4000 µg/mL in test [1] amounted to 17 mm; in test [3], 23 mm. For the same compound, the results for the Activity in test [2] and in test [4] were 0.08 millimeter/mg/ml and 0.01 millimeter/mg/ml, respectively. The results for the minimum inhibitory concentration (MIC) in test [6] and in test [5] were 4000 µg/mL (≈ 13800 µM) and 500 µg/mL (≈ 1730 µM), respectively.

Consider `C=CCNC(=O)C(C)(C)C(O)Cc1ccccc1` (centres undefined), for which the result in test [1] and in test [3] was inactive.

For the compound `CC(C)(C(=O)NCc1ccc(Br)cc1)C(O)c1ccccc1` (centres undefined), the outcome in test [1] and in test [3] was inactive.
